# Source: PubChem BioAssay
# MLL AF4-AF9 inh: MLL-AF4/AF9 protein interaction inhibition; P42568; AlphaScreen, biotin-AF4 peptide binding to FLAG-AF9; inhibition, % at 10 µM; 0.47% of 350,000 active; AID 651704;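 active = every replicate reaching a set inhibition limit, whatever the replicate mean, cut at about 25% in these data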;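 also: 0% = plate neutral control median and 100% = total signal loss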
# SIRT5 block: blocks human SIRT5 desuccinylation of peptide. Q9NXA8. inhibition, % at 15 µM. 1.1% of 330,000 active. Purified SirT5, succinyl-peptide AMC, trypsin-coupled fluorescence; in the data active = inhibition above about 15%
# Target sequence (Q9NXA8 whole entry, looked up): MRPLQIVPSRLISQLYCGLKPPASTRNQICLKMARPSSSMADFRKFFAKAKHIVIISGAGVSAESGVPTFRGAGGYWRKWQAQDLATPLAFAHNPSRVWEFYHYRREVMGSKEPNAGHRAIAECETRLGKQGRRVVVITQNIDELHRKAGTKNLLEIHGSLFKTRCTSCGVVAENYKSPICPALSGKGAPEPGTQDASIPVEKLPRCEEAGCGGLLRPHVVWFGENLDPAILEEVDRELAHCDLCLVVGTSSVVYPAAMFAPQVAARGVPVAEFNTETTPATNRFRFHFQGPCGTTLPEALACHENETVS
# S100A4 MyoIIA: S100A4-myosin IIA interaction inhibition. P26447. S100A4/TAMRA-MyoIIA peptide fluorescence polarization. inhibition, % at 10.7 µM. 0.14% of 360,000 active. AID 652163;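 active = mean inhibition of at least 70% across replicates, with every replicate also reaching that level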
# Target sequence (P26447 whole entry, looked up): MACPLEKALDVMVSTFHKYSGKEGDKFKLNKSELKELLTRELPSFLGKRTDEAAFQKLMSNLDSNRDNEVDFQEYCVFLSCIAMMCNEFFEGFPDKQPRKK
#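 System – human S100A4 monomer protein, biochemical binding assay · Buffer or medium – Calcium-containing HEPES buffer, pH 7.2 · Timing – 5 min between mix addition and reading · Also added – TAMRA-labelled myosin IIA heavy-chain peptide probe, 5 nM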
# DENV2 CPE: protects cells from dengue virus 2 cytopathic effect | DENV2-infected cells, cytopathic effect rescue, plate reader | CPE inhibition, % at 9.99 µM | 1.7% of 350,000 active; in the data active = CPE inhibition above about 20%, passing the limit was not always enough; tested in BHK-21 cells;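 also: 0% = median of neutral control wells and 100% = median of positive control wells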
# CaV13 ICDI inh: Primary screen for inhibitors of IQ motif and Ca2+-dependent inactivation inhibitor domain binding in CACNA1D, Förster resonance energy transfer in living cells, … | HEK cells, CFP/YFP FRET ICDI-IQ, plate reader, 10 min; percent FRET-ratio fall versus neutral wells | inhibition, % at 12.3 µM | 0.098% of 340,000 active;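 active = mean replicate inhibition of at least 30% and at least 1% of replicates passing that level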;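 also: 0% = median of the neutral control wells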
# * hit, by the source's call; u = inconclusive; x = no result given. A selection: hits, their analogues and other compounds. The true share with any hit is near 2.7%.
SMILES,MLL AF4-AF9 inh,SIRT5 block,S100A4 MyoIIA,DENV2 CPE,CaV13 ICDI inh
COc1ccc(C2(C)CC(C)(C)Nc3ccccc32)cc1 (configuration not stated),5.5,-5.3,-6.3,26.4*,-2.0
O=C(CSc1nc(=O)n2ccccc2n1)N1N=C(c2cccs2)CC1c1ccc(F)cc1 (configuration not stated),1.9,1.0,-2.9,59.5*,-15.3
CCCNC(=O)N(C)C[C@@H]1Oc2ncc(-c3ccc(C(=O)N(C)C)cc3)cc2C(=O)N([C@H](C)CO)C[C@@H]1C,-21.4,2.3,4.2,-5.7,x
CO[C@@H]1CN(C)C(=O)c2ccc(NC(=O)c3nc4ccccc4s3)cc2OC[C@H](C)NC[C@@H]1C,2.2,0.7,-5.7,2.9,x
COC(=O)Cn1c2ccccc2c2nc(=O)cc(C)n21,-0.1,-0.7,-0.7,6.0,-3.7
COc1cc(OC)c2c(C)cc(=O)oc2c1C(CCN1CCOCC1)c1ccc2c(c1)OCO2 (configuration not stated),9.8,2.2,-0.8,16.4,-8.4
COc1ccc(NC(=O)Nc2ccc3c(c2)C(=O)N([C@H](C)CO)C[C@H](C)[C@H](CN(C)S(=O)(=O)c2ccc(Cl)cc2)OCCCC[C@@H](C)O3)cc1,-2.5,0.3,-5.3,u,x
COc1ccc(S(=O)(=O)Nc2ccc3c(c2)C(=O)N([C@@H](C)CO)C[C@H](C)[C@H](CN(C)S(=O)(=O)c2ccc(C)cc2)OCCCC[C@@H](C)O3)cc1,1.2,9.5,-5.4,-1.6,x
O=C(C1CC1)N1C[C@H]2[C@@H](c3ccccc31)[C@H](CO)N2C(=O)Cc1ccccn1,0.5,0.8,6.2,62.9*,x
COc1ccc(S(=O)(=O)N2CCOCC2)cc1NC(=O)CSc1n[nH]c(C(C)C)n1,-3.6,20.1*,-1.3,-2.4,4.1
CC(C)NC(=O)c1cccc(Br)c1,-38.4,27.8*,-0.8,7.0,-8.1
CNC(=O)C[C@@H]1CC[C@@H]2[C@H](COc3ccc(NC(=O)Cc4cccs4)cc3C(=O)N2C)O1,x,x,x,-4.7,x
N#C[C@H]1[C@H](c2ccccc2-c2cccc(F)c2)[C@@H](CO)N1C(=O)NC1CCCC1,-9.7,-0.6,-3.1,6.1,x
OC1(c2ccc(Cl)cc2)CCN(Cc2c[nH]c3ccccc23)CC1,8.2,4.2,-0.4,56.2*,-5.8
C[C@@H]1CCCCO[C@H](CN(C)Cc2ccc3c(c2)OCO3)[C@H](C)CN([C@H](C)CO)C(=O)c2cc(NC(=O)Cc3ccccc3)ccc2O1,x,x,x,-3.9,x
Cc1nc(CCNC(=O)CC2C(=O)NCCN2CC(C)(C)C)nc2c1CCC2 (configuration not stated),-2.3,-1.7,3.6,13.0,-3.7
O=C(O)CC1=C(Nc2ccccc2)C(=O)N(c2ccccc2)C1c1ccc(Br)cc1 (configuration not stated),2.3,17.0*,1.7,-2.7,-4.4
CC(C)C[C@@H]1NC(=O)[C@H]2C[C@@H](C(=O)NCCCCCN)[C@@H](c3cccc(OCCO)c3)N2C1=O,-0.6,-2.1,9.7,31.8*,x
COc1ccccc1S(=O)(=O)N(C)C[C@H]1Oc2cc(C#CCC3CCCC3)ccc2S(=O)(=O)N([C@H](C)CO)C[C@@H]1C,2.0,-1.2,2.7,5.0,x
C[C@@H]1CN([C@@H](C)CO)S(=O)(=O)c2ccc(C#C[C@@H](C)O)cc2O[C@H]1CN(C)Cc1ccc(-c2ccccc2)cc1,1.3,34.6*,-9.0,6.7,x
COc1ccc(COCC23N=C4SCc5ccccc5CN4[C@H](c4ccccc4O2)[C@H]3COC(=O)c2ccccc2)cc1,0.0,-1.4,7.7,31.6*,x
O=C(c1ccccc1F)N1CC[C@H]2[C@H](CO)Nc3ccc(-c4ccc(F)cc4)cc3[C@H]21,0.9,1.1,47.9,7.8,x
Cc1cccc(S(=O)(=O)N(C)C[C@@H]2OCc3ccccc3-c3c(n(C)c4ccccc34)C(=O)N([C@H](C)CO)C[C@@H]2C)c1,7.0,20.2*,-11.5,-5.8,x
